Measured values from different studies.
Protocols differ between the studies behind these lines.
Cell line: HCT-116
Observed: cell growth or viability

COc1nc(NCc2cn(-c3ccc(C(=O)Nc4ccc(F)cc4)cc3)nn2)nc(OC)n1 — IC50 (MTT; 72 h): 0.0341 µM
Cc1nc(Nc2ccc3c(c2)CC(=O)N3)c2ccccc2n1 — IC50 (MTT): 12.3 µM
Cc1ccc(-c2cc(-c3ccc(N(C)C)cc3)c3c(=O)n(C)c(=O)n(C)c3n2)cc1 — IC50 (MTT; 48 h): 12 µM
COc1ccc(C(=O)Nc2ccc(-n3cc(CNc4nc(OC)nc(OC)n4)nn3)cc2)cc1 — IC50 (MTT; 72 h): 0.0595 µM
Cc1ccc(-c2cc(-c3c(Cl)cccc3Cl)c3c(=O)[nH]c(=O)[nH]c3n2)cc1 — IC50 (MTT; 48 h): 28 µM
C=CC(=O)c1cccnc1Nc1cc(C(F)(F)F)ccc1OC — GI50 (CCK-8; 72 h): 12.3 µM
Cc1nc(Nc2ccc3c(c2)C(C)(C)C(=O)N3)c2ccccc2n1 — IC50 (MTT): > 50 µM
Cc1ccc(-c2cc(-c3ccc(Cl)c(F)c3)c3c(=O)n(C)c(=O)n(C)c3n2)cc1 — IC50 (MTT; 48 h): 21.4 µM
COc1nc(NCc2cn(-c3ccc(NC(=O)c4ccccc4)cc3)nn2)nc(OC)n1 — IC50 (MTT; 72 h): 0.0608 µM
Cc1nc(Nc2ccc3c(c2)/C(=C/c2ccccc2C)C(=O)N3)c2ccccc2n1 — IC50 (MTT): 9.25 µM
COc1ccc(-c2cc(-c3ccc(Cl)cc3)c3c(=O)n(C)c(=O)n(C)c3n2)cc1 — IC50 (MTT; 48 h): 7.54 µM
CC(=NNC(=O)COc1ccc2c(C)c(Cc3ccccc3)c(=O)oc2c1C)c1ccc(Br)cc1 — viability (MTT; 100 µg/mL): 33.6%
COc1cc2ncnc(Nc3ccc4c(c3)/C(=C/c3ccccc3)C(=O)N4C)c2cc1OC — IC50 (MTT): 6.67 µM
Cc1ccc(-c2cc(-c3ccc(N(C)C)cc3)c3c(=O)[nH]c(=O)[nH]c3n2)cc1 — IC50 (MTT; 48 h): 7.66 µM
COc1cc2ncnc(Nc3ccc4c(c3)/C(=C/c3ccccc3)C(=O)N4)c2cc1OC — IC50 (MTT): 25.7 µM
COc1nc(NCc2cn(-c3ccc(NC(=O)c4ccc(F)cc4)cc3)nn2)nc(OC)n1 — IC50 (MTT; 72 h): 0.0122 µM
O=C(O)c1cccnc1Nc1cccc(C(F)(F)F)c1 — GI50 (CCK-8; 72 h): > 40 µM
COc1ccc(-c2cc(-c3ccc(Br)cc3)c3c(=O)[nH]c(=O)[nH]c3n2)cc1 — IC50 (MTT; 48 h): 7.88 µM
COc1cccc2c1C(=O)c1c(O)c3c(c(O)c1C2=O)C[C@@](O)(C(=O)CO)C[C@@H]3O[C@H]1C[C@H](N)[C@H](O)[C@H](C)O1 — IC50 (MTT; 72 h): 0.83 µM
Cc1nc(N(C)c2ccc3c(c2)/C(=C/c2ccccc2Cl)C(=O)N3C)c2ccccc2n1 — IC50 (MTT): 4.11 µM
COc1nc(NCc2cn(-c3ccc(NC(=O)c4ccc(Cl)cc4)cc3)nn2)nc(OC)n1 — IC50 (MTT; 72 h): 0.0338 µM
COc1ccc(-c2cc(-c3cccc(Br)c3)c3c(=O)[nH]c(=O)[nH]c3n2)cc1 — IC50 (MTT; 48 h): 9.77 µM
COc1nc(NCc2cn(-c3ccc(C(=O)Nc4ccc(Br)cc4)cc3)nn2)nc(OC)n1 — IC50 (MTT; 72 h): 0.0279 µM
C=CC(=O)NC1CCN(c2ncc3ncnc(Nc4ccc(Oc5ccc6c(c5)ncn6C)c(C)c4)c3n2)CC1 — EC50: 2.6 µM
COc1nc(NCc2cn(-c3ccc(C(=O)Nc4ccccc4)cc3)nn2)nc(OC)n1 — IC50 (MTT; 72 h): 0.00087 µM
COc1ccc(-c2cc(-c3c(OC)cccc3OC)c3c(=O)[nH]c(=O)[nH]c3n2)cc1 — IC50 (MTT; 48 h): 29 µM
